According to the array DNA melting data of Ke et al. (doi:10.1101/2024.01.08.574731):

Key:
[1] = melting temperature; fluorescence melt of hairpins on a sequencing array, two-state fit, raised by 9.35 °C to match UV melts; conditions: sodium 0.088 M
In short: (§1)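 Melting temperature and folding enthalpy were derived from bootstrapped two-state fits. The fitted temperatures were raised by 9.35 °C to agree with UV melts, and four replicates were combined by inverse variance. The underlying data were Cy3 fluorescence images of library hairpins, with annealed Cy3 and quencher oligos, on a sequenced MiSeq flow cell in 50 mM Na-HEPES pH 8.0, 25 mM NaCl, taken in 2.5 °C steps up to 60 °C, normalised to pre-quench Cy3 and to control constructs.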

[2] = folding enthalpy; higher = less favourable; fluorescence melt of hairpins on a sequencing array, two-state fit; conditions: sodium 0.088 M
In short: as §1

Sequence | Tm [1] [°C] | folding enthalpy [2] [kcal/mol]
GGCTAGAAATAGCC (((((....))))) | 51.5 | -24.6
GACACCGAAAGGTAGTC ((((((....))).))) | 50.1 | -22.5
GATCCACAATGGATC ((((((...)))))) | 48.3 | -30.7
GTGTCCCGAAAGGGCAC (((.(((....)))))) | 65.2 | -26.1
GCGGCATCCGC ((((...)))) | 54.8 | -17.9
GTGTGACGAAAGTCCCAC (((.(((....))).))) | 50.5 | -25
GCGCTGCGAAAGCAACGC (((.(((....))).))) | 61.5 | -49
GGAACTGAAAAGTTCC ((((((....)))))) | 56.4 | -38.3
GCCGTGGGAAACCACGAC (.(((((....))))).) | 52 | -14.8
GATCTACATTAGATC ((((((...)))))) | 37.5 | -25
GATCCTATGGAGGATC ((((((....)))))) | 50.6 | -35.2
CCTTCGAAAGAAGG (((((....))))) | 55.2 | -20.7
CGCGGATAACTCCGCG ((((((....)))))) | 62.2 | -38
GCTCTGGGAAACCAAAGC (((.(((....))).))) | 35.5 | -23.7
GACAGACGAAAGTCCGTC (((.(((....))).))) | 47.5 | -26
GCGGCGCCGAAAGGCCGC (((..(((....)))))) | 67.2 | -14.3
GGCCGAGGAAACTCGGTC (.(((((....))))).) | 64.4 | -31.4
GAAGGCGGAAACGCTTTC (((.(((....))).))) | 48.2 | -24.9
GCCTAGGGAAACCCAGGC ((((.((....)).)))) | 50.6 | -31.6
GCGAGGGGAAACCTTCGC ((((.((....)).)))) | 56.3 | -35.4
GACAACGAAAGTTTTGTC ((((((....)))..))) | 31.8 | -24.7
GATCGACGCATCGATC ((((((....)))))) | 52.6 | -32.6
GGGTGCCCGAAAGGGCCC (((..(((....)))))) | 55.5 | -11.6
TTACTGAAAAGTAA (((((....))))) | 26.7 | -8.68

Sequence | Tm [1] [°C] | folding enthalpy [2] [kcal/mol]
GAAGTGGAAACACTTC ((((((....)))))) | 54 | -33.7
GAGGGTGCGAAAGCACTC (((..(((....)))))) | 41.1 | -8.61
GATCGATTAATCGATC ((((((....)))))) | 55.9 | -43.9
GGTTCGGGAAACCGAATC (.(((((....))))).) | 50.6 | -27.1
GGGAAACGAAAGTTCCCC (((.(((....))).))) | 51 | -30.6
GTTATACGAAAGTAAAAC (((.(((....))).))) | 32.2 | -20.2
GCCTAGCGAAAGCTAAGC ((.((((....)))).)) | 48.9 | -17.1
GTGCGACGAAAGTCCAC (((.(((....)))))) | 52 | -29.4
GATCCGTGATCGGATC ((((((....)))))) | 58.6 | -32.1
GCGTAAAGACGC ((((....)))) | 46.9 | -17.8
GATCACGAAAGTGGTATC ((((((....)))..))) | 34.1 | -13.5
GATCTTGGATAAGATC ((((((....)))))) | 49.4 | -30.6
GATCGTGTTCACGATC ((((((....)))))) | 58.8 | -44.2
GTAGTAGGAAACTGCTAC ((((.((....)).)))) | 44.7 | -30.5
GATCTAGCGAAAGCTATC (((..(((....)))))) | 22.8 | -10.5
GACTGTGGAAACACAGCC (.(((((....))))).) | 43.7 | -13.7
GATCCCCATGGGGATC ((((((....)))))) | 67.7 | -39.7
GTGGAGCGAAAGCTTCAC (((.(((....))).))) | 58.1 | -35.6
GATCTACCCTTAGATC ((((((....)))))) | 41.8 | -35.6
GCGCAACGAAAGTTCGC (((.(((....)))))) | 54.9 | -32
GGGCATCGAAAGATACCC (((.(((....))).))) | 49.5 | -31.6
GATCTTGTAAAAGATC ((((((....)))))) | 52.8 | -41.1
GTGTCTCGAAAGAGCCAC (((.(((....))).))) | 49.7 | -28.9
TTACGGAAACGTAA (((((....))))) | 42.1 | -14.8

Sequence | Tm [1] [°C] | folding enthalpy [2] [kcal/mol]
GTCGTGGGAAACTACGAC (((((.(....).))))) | 53.9 | -37.3
GCGCCGCGAAAGCGCAGC ((..(((....)))..)) | 59.8 | -14.1
GTTCCCGAAAGGGGGAAC ((((((....)))..))) | 48.4 | -19.3
GCGAAGCGAAAGCTAAGC ((..(((....)))..)) | 54.4 | -16.5
GGGCTTGGAAACAAGTCC ((.((((....)))).)) | 54.6 | -50.9
GGTCGCCGAAAGGCACC (((.(((....)))))) | 55.3 | -12.6
GATCTCCGATGAGATC ((((((....)))))) | 50.7 | -31.3
GGTCAAGGAAACTTGACC (((((((....))))))) | 63.5 | -43
GAGACGAAAGTCTC (((((....))))) | 67.1 | -23.1
GATCAAGTGTTTGATC ((((((....)))))) | 43.5 | -31.8
GTAGAGCGAAAGCTTTAC (((.(((....))).))) | 47.5 | -24.4
GTTACCGAAAGGTAAAC ((((((....))).))) | 48 | -15.7
GATCTAAACTAGATC ((((((...)))))) | 36.1 | -23.9
GGGGACGGAAACGCCCCC ((((.((....)).)))) | 57.9 | -26.1
GTGTGCGAAAGCAGGCAC ((((((....)))..))) | 44.8 | -15.8
GATCGAAAGATCGATC ((((((....)))))) | 50.2 | -19.9
GCTGCTGCGAAAGCAAGC (((..(((....)))))) | 54.1 | -11.7
GATAGGAAACTATC (((((....))))) | 40.2 | -15.4
GGGGATCGAAAGATACCC (((.(((....))).))) | 62.3 | -43.2
GTACGCGCGAAAGCGTAC (((..(((....)))))) | 61.3 | -20.2
GATCTAACCCTAGATC ((((((....)))))) | 37.5 | -31.1
GAGATACGAAAGTACCTC (((.(((....))).))) | 41.5 | -31.3
GGAAAGGAAACTTTCC ((((((....)))))) | 50 | -29.9
GTCTTCGAAAGAAGGGAC ((((((....)))..))) | 32.9 | -14.1

Sequence | Tm [1] [°C] | folding enthalpy [2] [kcal/mol]
GGGATATCGAAAGATCCC (((..(((....)))))) | 43.4 | -27.9
GATCGGATTCCCGATC ((((((....)))))) | 55.5 | -36
GCCCCGCGAAAGCGCGGC (((.(((....))).))) | 64.4 | -17.4
GAAGCAGGAAACTACTTC ((((.((....)).)))) | 31.7 | -19
GTCATCGAAAGATGGGAC ((((((....)))..))) | 34.1 | -14.4
GTGCCCCGAAAGGGCCAC (((.(((....))).))) | 51.3 | -13.4
GTGTACGAAAGTATTCAC ((((((....)))..))) | 28.7 | -11.8
GTGTTATCGAAAGATCAC (((..(((....)))))) | 33.8 | -27.6
GTTATCGGAAACGACAAC (((.(((....))).))) | 36.4 | -19.8
GCATTTGCGAAAGCATGC (((..(((....)))))) | 44.9 | -17.9
GCGCTGCCGAAAGGCCGC (((..(((....)))))) | 58.5 | -17.8
GCGTTAGAAATAACGC ((((((....)))))) | 57.6 | -37.8
GTCAGCGAAAGCTTTGAC ((((((....)))..))) | 35 | -15.3
GTCACTCGAAAGAGGAC (((.(((....)))))) | 45.8 | -23.9
GTAACGGAAACGTTAC ((((((....)))))) | 56.3 | -40.2
GAATCGGGAAACCGGTTC (((.(((....))).))) | 50.2 | -35.8
GAGAACCGAAAGGTCCTC (((.(((....))).))) | 46.6 | -24.6
GTACCAGGAAACCGGTAC (((((.(....).))))) | 46.9 | -35.7
GTTGGTCGAAAGACGAAC (((.(((....))).))) | 48.1 | -29.9
GGGGGCGAAAGCCATCCC ((((((....)))..))) | 51.5 | -13.5
GTCTTACGAAAGTAGAC (((.(((....)))))) | 43.4 | -23.8
